Source: PubChem
A selection: hits, their analogues and other compounds. The true share with any hit is near 3.8%.
OX1R antag-1: OX1R (HCRTR1) antagonists, primary screen, fluorescence, CHO/OX1R cells, Fluo-8 calcium, orexin A | Fluo-8 calcium fluorescence | inhibition, % at 5 µM | Orexin/Hypocretin receptor type 1 (Homo sapiens), O43613 | actives 0.43% (n = 330,000);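 active means inhibition above its plate's threshold, mean inhibition of all tested compounds on the plate plus 3 SD, cut at about 37% in these data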;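 further: 0% = orexin A challenge wells and 100% = SB-334867-A antagonist wells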
OX1R antag-2: antagonists of human orexin 1 receptor (OX1R). OX1R-expressing cells, FRET antagonist read-out. Orexin/Hypocretin receptor type 1 (Homo sapiens), O43613. inhibition, % at 6.6 µM. AID 485270, 2010. actives 1.8% (n = 330,000); in the data active means inhibition mostly above about 38%, no sharp cut-off; inactive means mostly below about 40%;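 further: 0% = agonist challenge alone and 100% = reference antagonist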
MPTP block: mitochondrial permeability transition pore inhibitors, primary screen, biochemical, isolated mouse mitochondria, absorbance | Ca2+ swelling absorbance, 30 min | actives 1.4% (n = 360,000) | inhibition, % at 10 µM;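 active means inhibition of 50% or more, scaled per plate between neutral and stimulator controls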;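 further: 0% = DMSO wells given calcium and 100% = 1 mM EGTA wells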
GPR7 antag: GPR7 receptor antagonists, primary screen, cell-based, fluorescence, single concentration; GPR7-expressing cells, fluorescence antagonist assay; inhibition, % at 4.4 µM; actives 1.1% (n = 290,000); in the data active means inhibition above about 16%, passing the limit was not always enough;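 further: cells stimulated with the agonist NPW; 0% = agonist with vehicle and 100% = vehicle without agonist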
Target sequence (P48145 whole entry, looked up): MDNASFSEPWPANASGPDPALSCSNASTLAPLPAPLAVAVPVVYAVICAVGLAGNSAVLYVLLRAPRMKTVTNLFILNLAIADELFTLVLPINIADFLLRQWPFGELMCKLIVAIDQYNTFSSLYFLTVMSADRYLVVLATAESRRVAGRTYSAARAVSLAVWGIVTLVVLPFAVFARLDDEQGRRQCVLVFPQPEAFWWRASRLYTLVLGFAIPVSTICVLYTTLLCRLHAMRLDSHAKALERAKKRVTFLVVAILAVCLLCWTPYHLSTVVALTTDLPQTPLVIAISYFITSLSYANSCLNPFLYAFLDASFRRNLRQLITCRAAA
CHO parental Ca: ATP-evoked calcium signal inhibitors, parental CHO, primary screen, counter-screen for OX1R antagonist project, cell-based, fluorescence, Fluo-8 calcium dye; parental CHO-K1, ATP-induced calcium, Fluo-8 fluorescence; inhibition, % at 5.6 µM; actives 0.63% (n = 330,000);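 active means inhibition above that plate's mean sample inhibition plus 3 SD, cut at about 26% in these data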;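 further: 0% = ATP-challenged DMSO wells and 100% = DMSO wells without ATP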
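Material: parental CHO cells / Compound: single nominal dose of 5.6 µM per compound / Signal: Fluo-8 fluorescence / Replicates: singlicate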
MPTP counter: fluorescence retest of MPTP screen hits in isolated mitochondria, single concentration; shares compounds with MPTP block; membrane potential, Rhodamine 123 fluorescence; inhibition, % at 10 µM; actives 78% (n = 5,000); AID 624504, 2012; in the data active means inhibition above about 22%;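 further: 0% = DMSO vehicle and 100% = positive control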
MPTP abs DR: mitochondrial permeability transition pore inhibitors, dose response, biochemical, absorbance, uHTS hits. shares compounds with MPTP block. isolated mitochondria swelling. IC50, µM. actives 58% (n = 780). AID 651561, 2012; in the data active means IC50 below about 20 µM
MPTP counter DR: fluorescent counter-screen in isolated mitochondria, dose response, counter-screen for MPTP inhibitor project, biochemical, fluorescence, uHTS hits; shares compounds with MPTP block; isolated mitochondria counterscreen, fluorescence read-out; IC50, µM; actives 49% (n = 780); AID 651564, 2012; in the data active means IC50 below about 80 µM
Numbers without * were called inactive; i = inactive; · = no result shown.

SMILES | OX1R antag-1 | OX1R antag-2 | MPTP block | GPR7 antag | CHO parental Ca | MPTP counter | others
O=S(=O)(Nc1nc2ccccc2s1)c1cnc(Cl)c(Br)c1 | -13 | 54 | 90* | -15 | -6 | 85*
O=C(COc1ccc2ccccc2c1)Nc1ccc(Cc2ccncc2)cc1 | 59* | 35 | 94* | -3 | 24 | 88*
COc1ccc2nc(NC(=O)CSc3cn[nH]n3)sc2c1 | 1 | 8 | -1 | 10 | -2 | ·
CCN=c1scc(-c2ccccc2)n1/N=C/c1ccccn1 | -12 | 30 | 66* | -12 | -15 | 46*
Cc1cc([N+](=O)[O-])ccc1NC(=O)Nc1ccccc1F | -8 | 5 | 93* | -11 | -5 | 92*
Cc1nc2ccc(NC(=S)NC3CCCCC3)cc2nc1C | -14 | 26 | -2 | -7 | 2 | ·
CCCCCCc1cc2cc(-c3nnc(-c4ccccc4O)o3)c(=O)oc2cc1O | 12 | 11 | 104* | 5 | 8 | 5
O=C(NCc1ccccc1)C(c1ccc(F)cc1)N(C(=O)c1csnn1)C1CC1 (configuration not stated) | -23 | 0 | -1 | -5 | -14 | ·
O=C(NCc1cccc(C(F)(F)F)c1)c1[nH]c(C(F)(F)F)nc1-c1ccccc1 | · | · | 51* | · | · | 99*
O=C(OCn1ncc(Br)c(Br)c1=O)c1ccccc1Cl | 2 | 35 | 0 | 20 | -3 | ·
O=C(O)CC1(CC(=O)NCc2ccc(C(F)(F)F)cc2)CCCCC1 | -4 | -1 | 8 | -14 | -1 | ·
CCOc1ccc(S(=O)(=O)Nc2cnc3ccccc3c2)cc1 | -4 | 28 | 87* | -4 | 35* | 90*
OC(COc1ccc(Br)cc1)CN1CCC(Cc2ccccc2)CC1 (configuration not stated) | -11 | 11 | 64* | 9 | -16 | -3 | MPTP abs DR=6.3*;MPTP counter DR=34*
O=C(Nc1nc(-c2ccc3c(c2)OCCO3)cs1)c1ccco1 | -4 | 35 | 1 | -7 | -11 | ·
CC(C)(C)CC(C)(C)SSc1n[nH]c(=S)s1 | · | · | 51* | · | · | 37*
COc1ccc(C(CNC(=O)c2oc3cc(C)c(Cl)cc3c2C)N2CCCCC2)cc1 (configuration not stated) | -20 | 14 | 71* | -9 | -27 | -8 | MPTP abs DR=i;MPTP counter DR=>80
Cc1cc(/C=C2\SC(=S)N(C)C2=O)c(C)n1-c1cccc(O)c1 | 9 | 10 | 66* | 2 | 15 | 66*
C=CCOc1cccc(C(=O)N2CCCC(Nc3ccc(F)cc3)C2)c1 (configuration not stated) | -18 | 26 | 0 | -1 | -17 | ·
COC(=O)c1ccc(CNCC(O)COc2ccc(-c3ccccc3)cc2)cc1 (configuration not stated) | -18 | 0 | 89* | 8 | -4 | -4 | MPTP abs DR=8.8*;MPTP counter DR=>80
CSc1nc(C(=O)N2CCCC(C(=O)c3ccc(Cl)cc3)C2)cs1 (configuration not stated) | -33 | 21 | 2 | -3 | -32 | ·
C=CCNc1ncnc2c1ncn2[C@H]1CN(Cc2cccs2)C[C@@H](CO)O1 | · | · | -2 | · | · | ·
Clc1ccc(/C=C/c2nc3ccccc3[nH]2)c(Cl)c1 | -28 | 37 | 86* | 16 | -10 | 79*
COc1cc(/C=C/C(=O)NC(C)C2CC3CCC2C3)cc(OC)c1OC (configuration not stated) | -18 | 19 | -3 | 0 | -25 | ·
Cc1cc(SCC(=O)N/N=C/c2ccc(O)cc2O)c(C)cc1Br | 10 | 36 | 91* | -7 | 14 | 56*
Cc1cn([C@H]2C[C@H](O)[C@@H](/C=C/C(=O)NCCc3ccc4c(c3)OCO4)O2)c(=O)[nH]c1=O | · | · | 0 | · | · | ·
SMILES | OX1R antag-1 | OX1R antag-2 | MPTP block | GPR7 antag | CHO parental Ca | MPTP counter | others
CC(C)c1ccc(-c2cc(C(=O)N3N=C(C(F)F)CC3(O)C(F)F)c3ccccc3n2)cc1 (configuration not stated) | -6 | 20 | 77* | -7 | -9 | 97*
COc1cccc(C(=O)Nc2nc(-c3ccc(S(=O)(=O)N4CCOCC4)cc3)cs2)c1 | -15 | 29 | -2 | -1 | 12 | ·
O=C(CCCCN1CCCCC1)c1ccc2c(c1)Cc1ccccc1-2 | -11 | 10 | 95* | 8 | -3 | 81*
Cc1ccc(NC(=O)COC(=O)C2CC3CCCC(C2)C3=O)c([N+](=O)[O-])c1 (configuration not stated) | -13 | 24 | 0 | · | -10 | ·
CC(C)CC(=O)NC(NC(=S)Nc1ccccc1)C(Cl)(Cl)Cl (configuration not stated) | -20 | 19 | 14 | 5 | -10 | ·
c1ccc(-c2nnc(-c3ccccc3)c(-c3c[nH]c4ccccc34)n2)cc1 | -10 | 32 | -1 | 19 | 1 | ·
C[C@H]1CN([C@@H](C)CO)S(=O)(=O)c2ccc(-c3ccc(C#N)cc3)cc2O[C@H]1CN(C)C(=O)CN(C)C | · | · | -1 | · | · | ·
O=C(CSc1ccc2c(c1)OCCO2)Nc1ccc(N2CCOCC2)cc1 | -14 | 10 | 1 | -4 | 3 | ·
O=C(COCC(=O)Nc1cccc(C(F)(F)F)c1)Nc1cccc(C(F)(F)F)c1 | -7 | -2 | 14 | -16 | 2 | ·
CCCn1c(-c2ccc[nH]c2=O)nc2cc(C)c(C)cc21 | -9 | 2 | 0 | -12 | -17 | ·
c1ccc(CCNc2ncnc3ccccc23)cc1 | 2 | 40 | 96* | 19 | 32* | 103*
Cc1oc(-c2ccc(Cl)cc2)nc1CS(=O)CC(=O)NCCCN1CCN(Cc2ccccc2)CC1 (configuration not stated) | -4 | 17 | 63* | 22 | 18 | 53*
CCC1CCCCN1C(=O)c1ccc2c(c1)C(=O)N(c1ccc(C)cc1)C2=O (configuration not stated) | -6 | 19 | -1 | 4 | -10 | ·
NN/C(=C\[N+](=O)[O-])Nc1ccc(Cl)cc1 | -12 | 29 | 55* | -3 | -4 | 87*
COc1cc(NC(=O)c2cc(-c3cc(F)ccc3OC(C)C)n[nH]2)cc(OC)c1OC | · | · | 1 | · | · | ·
CCc1ccc(NC(=O)COC(=O)C2(c3ccc(Cl)cc3)CCCC2)cc1 | 4 | 22 | 65* | -5 | 20 | 75*
COc1ccccc1CNC(=O)C1CCC(=O)N(CCCc2ccccc2)C1 (configuration not stated) | -15 | -1 | -3 | -12 | -27 | ·
CC1CN(S(=O)(=O)c2ccc(C(=O)Nc3nc(-c4cc5ccccc5o4)cs3)cc2)CC(C)O1 (configuration not stated) | -8 | 17 | 88* | -10 | 11 | 19 | MPTP abs DR=i;MPTP counter DR=<2.5*
CCOc1ccccc1NC(=O)CSc1nc2nc(-c3cccs3)cc(C(F)(F)F)c2c(=O)[nH]1 | -24 | 47* | 69* | -8 | -18 | 55*
O=C(NCc1ccc(F)c(F)c1)c1cccc2c(-c3cccnc3)coc12 | · | · | 7 | · | · | ·
COC(=O)C[C@@H]1CC[C@H](NS(=O)(=O)c2ccccc2F)[C@@H](CO)O1 | · | · | -2 | · | · | ·
CC1(C)CC(=O)N(c2cc(Cl)ccc2Cl)C(=O)C1 | -13 | 2 | 1 | -12 | -3 | ·
